Bioassay records (PubChem)
Sampled rows, rich in hits. Any-hit rate of the full collection: about 1.3%.
CHT inh – inhibitors of human choline transporter CHT | CHT-expressing cells, membrane potential dye, choline response; hits give low values | B-score at 10 µM | actives 0.86% (n = 310,000) | AID 488975, 2010;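 active means B-score over 3 SD under the library average, and starting fluorescence ratio not unusually high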;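 further: choline stimulus applied at its EC90 after an EC20 pre-addition; B-score computed on integrated fluorescence ratio after choline addition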
CHT PAM – CHT positive allosteric modulators, primary screen, cell-based, membrane potential dye, choline EC20; AID 488977, 2010; actives 0.49% (n = 310,000); High affinity choline transporter 1 (Homo sapiens), Q9GZV3; CHT-expressing cells; hits give high values; LV-AA mutant CHT in HEK293 cells; B-score at 10 µM;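 active means initial fluorescence not abnormally high and integrated response B-score, plate-corrected, over 3 SD above library mean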
proCasp3 act – activators of human procaspase-3 D3A mutant, primary screen, biochemical, absorbance, PC-3 D3A mutant, single concentration; Caspase-3 (Homo sapiens), P42574; recombinant procaspase-3 D3A, Ac-DEVD-pNA absorbance 405 nm; activation, % at 8.5 µM; actives 0.11% (n = 330,000); AID 463141, 2010;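 active means activation above the mean of all tested compounds plus 3 SD, cut at about 21% in these data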
Target sequence (P42574 whole entry D9A/D28A/D175A): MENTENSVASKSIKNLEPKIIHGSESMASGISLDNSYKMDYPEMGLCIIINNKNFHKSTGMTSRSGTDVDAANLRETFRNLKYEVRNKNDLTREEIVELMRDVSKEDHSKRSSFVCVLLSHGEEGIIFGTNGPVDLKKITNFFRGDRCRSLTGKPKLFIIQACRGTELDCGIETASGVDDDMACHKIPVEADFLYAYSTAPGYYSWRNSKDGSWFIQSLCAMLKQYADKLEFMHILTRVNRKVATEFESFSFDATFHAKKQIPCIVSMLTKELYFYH
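Assay system: Autoprocessing-dead procaspase-3 D3A mutant enzyme; also added: Ac-DEVD-pNA; doses: one concentration, 8.5 µM nominal, 0.8% DMSO; times: 1 h compound preincubation, 2 h substrate hydrolysis at 25 °C; technique: 405 nm absorbance of p-nitroaniline, reads at 0 and 120 min; measure: % activation between DMSO and enzyme-spiked controls; repeats: single replicate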
proCasp7 act – procaspase-7 activators, primary screen, counter-screen for procaspase-3 activator project, biochemical, absorbance, HTS, human; Caspase-7 (Homo sapiens), P55210; recombinant procaspase-7, Ac-DEVD-pNA absorbance 405 nm; D23A/D198A/D206A triple mutant, cannot self-cleave; scale: DMSO 0, 5 µM enzyme 100; activation, % at 8.5 µM; actives 0.093% (n = 330,000); AID 463210, 2010;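 active means percent activation above the screen-wide mean plus 3 SD, cut at about 25% in these data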
Target sequence (P55210 whole entry D23A/D198A/D206A): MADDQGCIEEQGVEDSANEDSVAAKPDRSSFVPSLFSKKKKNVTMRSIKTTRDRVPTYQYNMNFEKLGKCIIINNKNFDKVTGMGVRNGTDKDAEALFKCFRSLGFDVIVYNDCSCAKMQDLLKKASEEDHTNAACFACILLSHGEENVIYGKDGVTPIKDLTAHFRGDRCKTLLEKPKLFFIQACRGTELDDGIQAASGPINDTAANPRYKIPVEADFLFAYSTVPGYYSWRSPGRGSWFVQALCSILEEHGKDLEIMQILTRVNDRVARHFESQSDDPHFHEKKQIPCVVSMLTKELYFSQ
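buffer or medium = Zinc-free HEPES/NaCl buffer, pH 7.4 | material = Procaspase-7 triple mutant (PC-7 D3A) | input = 2 µM procaspase-7 mutant as dispensed | signal = Epi-absorbance of released pNA at 405 nm, two timepoints | timing = 1 h preincubation, 2 h reaction | replicates = singlicate compound testing | evaluation = % activation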
CHT block conf – CHT inhibitors, confirmation, cell-based, membrane potential dye, duplicate; shares compounds with CHT inh; CHT-expressing cells, choline membrane potential dye; LV-to-AA substituted CHT, HEK293 cells; CHT activity remaining % of control (hits give low values), % at 10 µM; actives 70% (n = 2,400); AID 493221, 2011;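 active means choline transporter activity left, mean of duplicates at 10 µM, below buffer-only control mean minus 3 SD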;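 further: depolarization triggered by choline at its EC90 following an EC20 pre-addition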
HEK293 MPD ctr – membrane potential effects in parental HEK293, counter-screen for CHT inhibitor project, cell-based, membrane potential dye; shares compounds with CHT inh; choline response; active = decrease or increase beyond buffer ±3SD; actives 4% (n = 2,400); membrane potential ratio readout (active if shifted either direction beyond buffer ±3SD; no single direction) at 10 µM;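 further: parental cells lack the transporter so any hit is non-specific; ratio is peak minus trough fluorescence over baseline after EC90 choline challenge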
Hits are given with their value; . = inactive; / = not tested or not shown.

SMILES	CHT inh	CHT PAM	proCasp3 act	proCasp7 act	CHT block conf	HEK293 MPD ctr
COc1ccc(C(=O)CSc2[nH]c(=O)cc(C(F)(F)F)c2C#N)cc1	-14	.	.	.	45%	.
C#CCN(C(=O)c1ccc(OC)c(OC2CCN(C(C)C)CC2)c1)C1CCCCC1	.	.	/	/	/	/
O=C(c1ccc(COc2ccccc2[N+](=O)[O-])o1)N1CCCCCC1	-6.1	.	.	.	69%	.
COc1ccc(N2CCN(C(=O)COC(=O)Cc3c(F)cccc3Cl)CC2)cc1	.	.	.	.	/	/
Cc1nc(Oc2ccccc2)c2ccccc2n1	-6.97	.	.	.	.	.
O=C(CN1C(=O)S/C(=C\c2ccccc2Cl)C1=O)NCCCn1ccnc1	.	.	.	.	/	/
COC(=O)CCCCCN1C(=O)NC(C2CC2)C(C(=O)OCc2ccccc2)=C1C (stereo unspecified)	-5.4	.	.	.	65%	.
Cc1ccc(N=Cc2cc(Br)cc(Cl)c2O)cc1	.	.	.	.	/	/
COc1ccc(Nc2nc3ccccc3n2C)cc1	-6.49	.	.	.	52.8%	.
CC(=O)Nc1ccc(S(=O)(=O)NC2=C(N3CCN(Cc4ccccc4)CC3)C(=O)c3ccccc3C2=O)cc1	-6.2	.	.	.	41%	2.3
CN(C(=O)c1ccccc1Cl)C1CCCCC1	-6.7	.	.	.	.	.
Cc1ccc(S(=O)(=O)c2cnc3cc(C)nn3c2N)cc1	.	.	.	.	/	/
CCn1ncc(Br)c1C(=O)NC(C)c1ccccc1 (stereo unspecified)	-5.84	.	.	.	.	.
Cc1ccc(Cn2c(SCC(N)=O)nc3c2c(=O)n(C)c(=O)n3C)cc1	.	.	.	.	/	/
NC(=S)N/N=C/c1c(O)ccc2ccccc12	.	.	.	.	/	/
COc1cccc(CSc2nnc(CSc3nc4nc(C)cc(C)n4n3)s2)c1	.	.	.	.	/	/
CCn1c(SCC(=O)N2CCCc3ccccc32)nc2cccnc21	.	.	.	.	/	/
O=C(CNC(=O)C12CC3CC(CC(C3)C1)C2)Nc1ncccc1O	/	/	.	.	/	/
O=C(Cn1cnc([N+](=O)[O-])n1)NCCO	.	.	.	.	/	/
Cc1c(C)n(CCc2ccccc2)c2ncnc(NN)c12	-6.1	.	.	.	61.1%	.
CNC(=O)[C@H]1O[C@@H](n2cnc3c(NCc4cccc(I)c4)ncnc32)[C@H](O)[C@@H]1O	-5.2	.	.	.	44%	.
Cc1c(C(=O)N/N=C/c2ccccc2)[nH]c2ccc(Cl)cc12	.	.	.	.	/	/
COc1ccc(C2CC(C(C)(C)C)=NN2c2ccc(S(N)(=O)=O)cc2)cc1 (stereo unspecified)	/	/	.	.	/	/
COc1cccc(CN(C)C(=O)c2ccc(N3CCCC3)c([N+](=O)[O-])c2)c1	.	.	.	.	/	/
Cc1ccccc1NC(=O)c1ccc(F)c(S(=O)(=O)NCC2CCCO2)c1 (stereo unspecified)	-7.68	.	.	.	20.8%	.
SMILES	CHT inh	CHT PAM	proCasp3 act	proCasp7 act	CHT block conf	HEK293 MPD ctr
COc1cc([N+](=O)[O-])cc(/C=N/NC(=O)C(C)Nc2ccccc2C)c1O (stereo unspecified)	.	.	.	.	/	/
CCCn1c(SCc2cc(=O)oc3ccc4ccccc4c23)n[nH]c1=O	-5.4	.	.	.	.	.
C=CCn1c(CSc2nc3ccccc3s2)nnc1SCC(=O)NCc1ccccc1	-5.62	.	.	.	62.3%	.
O=C(CCc1ccccc1O)NC1CCCc2ccccc21 (stereo unspecified)	-6.16	.	.	.	.	.
O=C(NC1CCCCCCC1)c1ccc(S(=O)(=O)N2CCCC2)cc1	-10.6	.	.	.	43.5%	.
Cc1cccc(C)c1OCc1cc(C(=O)N2CCN(C3CCCC3)CC2)no1	-6.26	.	.	.	52.5%	.
CCCCNC(=S)Nc1ccc([N+](=O)[O-])cc1	-9.25	.	.	.	34.7%	.
Clc1ncc(CN2CCN(Cc3ccccc3)CC2)s1	.	.	.	.	/	/
COC(=O)N/N=C/c1cc(C)n(-c2ccc(F)cc2)c1C	.	.	.	.	/	/
CCCCn1c(SCC(=O)N2CCC(C)CC2)nc2ccsc2c1=O	.	.	.	.	60%	.
CC(C)(C)[C@H]1CCC(=O)N([C@H](CN=[N+]=[N-])Cc2ccccc2)CC1	-5.1	.	.	.	.	.
COc1ccc(C(=O)NCc2cc(C(C)C)no2)cc1OC1CCN(C(C)C)CC1	/	/	.	.	/	/
CCc1cc(CNC(=O)c2ccc(OC)c(OC3CCN(C(C)C)CC3)c2)on1	-16	.	.	.	2.2%	.
NC(=S)N/N=C1/CCSc2ccc3ccccc3c21	-5.58	.	.	.	68.5%	.
CCOC(=O)c1nc(S(C)(=O)=O)ncc1Cl	-6.3	.	.	.	47%	.
Cc1ccc2cc3c(NS(=O)(=O)c4cccc5nonc45)nn(CC(C)C)c3nc2c1	-5.96	.	.	.	64.5%	.
CCCc1cc(=O)oc2cc(C)cc(OCC(=O)NCCCn3ccnc3)c12	.	.	.	.	/	/
CCOC(=O)c1[nH]c(C=O)c(C(=O)OCC)c1C	-5.24	.	.	.	68.7%	.
CCC(C)(C(=O)NC1CCCCC1)N(C(=O)Cc1cccs1)c1ccccc1 (stereo unspecified)	.	.	.	.	/	/
Cc1ccccc1CNS(=O)(=O)c1ccc2c(c1)OCCO2	-5.81	.	.	.	64.2%	.
CC(C)(C)C(=O)Nc1c2c(nn1-c1ccccc1)CSC2	.	.	.	.	/	/
N#C/C(=N\Nc1cccc(Cl)c1)C(=O)c1ccccc1	-5.23	.	.	.	65.9%	.
Cc1ccccc1C(=O)NNC(=S)NC(=O)c1ccc(Cl)cc1Cl	-9.3	.	.	.	45%	.
